Experimental findings from ChEMBL document CHEMBL3526029, “Disposition and metabolism of GSK2251052 in humans: a novel boron-containing antibiotic” (Drug Metab Dispos, 2013) are described below.

The nature of data set [1]: Drug recovery in healthy human urine treated with [14C]GSK2251052 at 1500 mg, iv infusion for 1 hr as single dose after 120 to 336 hrs by HPLC method. Particulars: in vivo. The data set is classed as ADME, organism-based. In short, it runs like this: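 Urine pooled by weight per subject over 0–120 h; 120–336 h pools from all subjects combined into one composite. Centrifuged at ~21,000g, then supernatant profiled by HPLC (Atlantis T3, ammonium acetate pH 4.5/methanol, 30°C) with radiochemical detection plus MS identification. Results are % of dose, corrected for centrifugation recovery measured by triplicate LSC.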

Data set [2] is described as follows: Drug recovery in cynomolgus monkey liver cytosol at pH 8.4 treated with in presence of NAD+ [14C]GSK2251052 at 500 uM after 3 hrs by liquid scintillation counting. The class given is ADME, Macaca fascicularis. The following applies: pH 8.4, 3 h.
Data set [3] can be described thus: Drug recovery in cynomolgus monkey liver S9 fraction at pH 7.4 treated with [14C]GSK2251052 at 500 uM after 3 hrs by liquid scintillation counting in presence of NAD+. The class given is ADME, subcellular, Macaca fascicularis. The following applies: s9, pH 7.4, 3 h.
The test system of another data set is Liver cytosol. The data set can be described thus: Drug metabolism in human liver cytosol assessed as compound formation treated with GSK2251052 at 50 to 500 uM after 3 hrs by spectrophotometry in presence of NAD+ and ADH inhibitor 4-MP. The data set is classed as ADME.
Data set [4] deals with Plasma. Description: AUC (0 to infinity) in plasma of healthy human treated with [14C]GSK2251052 at 1500 mg, iv infusion for 1 hr as single dose. The data set is classed as ADME, organism-based. On the set-up: dose 1500 mg, route intravenous, time infinity. The following applies: in vivo. In short, it runs like this: (§1)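 Six fasted healthy men received 1500 mg [14C]GSK2251052 as a 1-h constant-rate i.v. infusion. K2EDTA plasma was sampled from predose to 72 h, with profiling samples added at 96, 144 and 336 h. Parent and M3 were measured by validated LC/MS/MS after methanol/formic acid precipitation with stable-label internal standards (range 5–10,000 ng/ml). Noncompartmental analysis used actual times, linear-up/log-down trapezoids and CL = dose/AUC(0-∞).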

Data set [5] in a line: Drug recovery in cynomolgus monkey liver cytosol at pH 7.4 treated with [14C]GSK2251052 at 500 uM after 3 hrs by liquid scintillation counting in presence of NAD+. The data set is classed as ADME, Macaca fascicularis. The following applies: pH 7.4, 3 h.
The nature of data set [6]: Drug recovery in healthy human feces treated with [14C]GSK2251052 at 1500 mg, iv infusion for 1 hr as single dose after 0 to 120 hrs by HPLC method. The following applies: in vivo.
Data set [7] has as its system Plasma. Description: Tmax in plasma of healthy human treated with [14C]GSK2251052 at 1500 mg, iv infusion for 1 hr as single dose. The class given is ADME, organism-based. Particulars: in vivo. In short, it runs like this: (§2)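 Healthy men got a single 1500 mg [14C] dose by 1 h i.v. infusion. K2EDTA blood was sampled up to 336 h. Radioactivity in blood and plasma was measured by LSC, with AMS for plasma below LLQ. Parent and M3 were measured by LC/MS/MS (5–10,000 ng/ml range). Noncompartmental analysis used actual times, with t1/2 = ln2/λz and Tmax observed directly, timed from infusion start.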

Data set [8] is described as follows: Drug metabolism assessed as purified ADH (unknown origin)-mediated compound formation treated with GSK2251052 at 50 to 500 uM by spectrophotometry in presence of NAD+. Particulars: human, TDE = time-dependent effect. The data set is classed as ADME.
Data set [9] can be described thus: Drug recovery in cynomolgus monkey liver S9 fraction at pH 8.8 treated with [14C]GSK2251052 at 500 uM after 3 hrs by liquid scintillation counting in presence of NAD+. The following applies: s9, pH 8.8, 3 h. The class given is ADME, subcellular, Macaca fascicularis.
Data set [10] deals with Plasma. The data set can be described thus: AUC (0 to t) in plasma of healthy human treated with [14C]GSK2251052 at 1500 mg, iv infusion for 1 hr as single dose. The class given is ADME, organism-based. Particulars: in vivo. In short, it runs like this:
as §1

For data set [11], the system named is Plasma. The data set can be described thus: Cmax in plasma of healthy human treated with [14C]GSK2251052 at 1500 mg, iv infusion for 1 hr as single dose. The class given is ADME, organism-based. Also noted: dose 1500 mg, route intravenous. Particulars: in vivo. In short, it runs like this: as §1
A short description of data set [12]: Drug recovery in healthy human feces treated with [14C]GSK2251052 at 1500 mg, iv infusion for 1 hr as single dose after 120 hrs by HPLC method. The class given is ADME, organism-based. The following applies: in vivo. In short, it runs like this: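 Feces pooled over 0–120 h per subject by sample weight. About 1 g homogenate extracted twice with 4 volumes of acetonitrile:methanol:water:formic acid (50:25:25:1) under 20 min sonication. Extracts dried and reconstituted in water:methanol 90:10. Profiled by HPLC (Atlantis T3, ammonium acetate pH 4.5/methanol, 30°C) with fraction radiocounting and Orbitrap MS. Results given as % of dose, corrected for extraction recovery.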

Data set [13] is described as follows: Drug recovery in cynomolgus monkey liver S9 fraction at pH 8.4 treated with [14C]GSK2251052 at 500 uM after 3 hrs by liquid scintillation counting in presence of NAD+. The data set is classed as ADME, subcellular, Macaca fascicularis. Particulars: s9, pH 8.4, 3 h.
The nature of data set [14]: Drug metabolism in human liver cytosol assessed as ADH-mediated compound formation treated with GSK2251052 at 50 to 500 uM by spectrophotometry in presence of NAD+. The data set is classed as ADME. The following applies: TDE = time-dependent effect.
Data set [15] is described as follows: Drug recovery in cynomolgus monkey liver microsomes at pH 7.4 treated with [14C]GSK2251052 at 500 uM after 3 hrs by liquid scintillation counting in presence of NAD+. The class given is ADME, Macaca fascicularis. The following applies: pH 7.4, 3 h. Background: Liver microsomes are vesicles of endoplasmic reticulum, rich in cytochrome P450 enzymes.
The test system of data set [16] is Plasma. The data set can be described thus: Half life in plasma of healthy human treated with [14C]GSK2251052 at 1500 mg, iv infusion for 1 hr as single dose. The data set is classed as ADME, organism-based. The following applies: in vivo. The method in brief:
as §2

What is called AUC is the area under the concentration-time curve, a measure of exposure. One may read the Tmax as the time at which the peak concentration occurs. Usually Cmax stands for the maximum level reached in the sampled fluid or tissue.

Take `NCC(O)c1cccc(OCCCO)c1O` (centres undefined): the Drug recovery result in data set [1] (BLD = below limit of detection) was “BLD”.
Turning to `Cl.NC[C@H]1OB(O)c2c(OCCC(=O)O)cccc21`, the Drug recovery in [2] is 0.9%; in data set [3], 7.7%; in data set [5], 1.7%; in data set [6], 3.3%; in data set [9] it was 4.3%; in data set [12] it was 3.3%. The Drug recovery came to 6.7% in data set [13], 43.8% in data set [1] (in the assay text read “0 to 120 hrs” for “120 to 336 hrs”) and 2.5% in data set [15]. Further, the Drug metabolism entry was “metabolite_not_detected” in the data set on Liver cytosol, “tde” in [8] and “tde” in [14]. The compound also came in with an AUC in the data set on Plasma [4] of 103 µg·h/mL. Further, the Tmax in the data set on Plasma [7] is 7 h. Further, the AUCt with Plasma [10] came out at 101 µg·h/mL. This compound also displayed a Cmax in the data set on Plasma [11] of 1.77 µg/mL. For the same compound, the t1/2 in the data set with Plasma [16] is 77.3 h.
Consider `CC(=O)NC[C@H]1OB(O)c2c(OCCC(=O)O)cccc21`, for which, in data set [1] (BLD = below limit of detection), the Drug recovery entry is listed as “BLD”.
